Laboratory results taken from ChEMBL document CHEMBL3045650, “Design, synthesis, and 3D-QSAR analysis of novel 1,3,4-oxadiazol-2(3H)-ones as protoporphyrinogen oxidase inhibitors” (J Agric Food Chem, 2010).

What was measured:
Amaranthus retroflexus [1] = assay: Post-emergence herbicidal activity against Amaranthus retroflexus assessed as growth inhibition at emulsified concentrate of 37.5 g/ai ha after 15 days by greenhouse test; assay type: functional
Method in brief: (§1)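 Compounds were made up as 100 g/L emulsifiable concentrates in DMF with Tween-80, then diluted in water. About 20 seeds were sown 1-3 cm deep in pots and grown in a greenhouse at 15-30 °C and 50% relative humidity. Sprays were applied postemergence at the two-leaf stage. Untreated and DMF + Tween-80 solvent controls were included. Injury was scored visually 15 days after treatment, with three replicates per treatment.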

Eclipta prostrata [2] = assay: Post-emergence herbicidal activity against Eclipta prostrata assessed as growth inhibition at emulsified concentrate of 75 g/ai ha after 15 days by greenhouse test; assay type: functional; method in brief: as §1
Polygonum humifusum [3] = assay: Post-emergence herbicidal activity against Polygonum humifusum assessed as growth inhibition at emulsified concentrate of 150 g/ai ha after 15 days by greenhouse test; assay type: functional
Polygonum humifusum [4] = assay: Post-emergence herbicidal activity against Polygonum humifusum assessed as growth inhibition at emulsified concentrate of 75 g/ai ha after 15 days by greenhouse test; assay type: functional
Amaranthus retroflexus [5] = assay: Post-emergence herbicidal activity against Amaranthus retroflexus assessed as growth inhibition at emulsified concentrate of 150 g/ai ha after 15 days by greenhouse test; assay type: functional
Method in brief: (§2)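 About 20 seeds sown 1–3 cm deep, grown at 15–30 °C and 50% RH. Dicot seedlings sprayed postemergence at the two-leaf stage with a 100 g/L emulsifiable concentrate (DMF/Tween-80) diluted in water, 150 g ai/ha. Untreated and solvent controls included. Visual rating at 15 days, three replicates.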

Cyperus iria [6] = assay: Post-emergence herbicidal activity against Cyperus iria assessed as growth inhibition at emulsified concentrate of 37.5 g/ai ha after 15 days by greenhouse test; assay type: functional
Echinochloa crus-galli = assay: Post-emergence herbicidal activity against Echinochloa crus-galli (barnyard grass) assessed as growth inhibition at emulsified concentrate of 150 g/ai ha after 15 days by greenhouse test; assay type: functional
Method in brief: (§3)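 About 20 seeds sown 1–3 cm deep, grown at 15–30 °C and 50% RH. Monocot seedlings sprayed postemergence at the one-leaf stage with a 100 g/L emulsifiable concentrate (DMF/Tween-80) diluted in water, 150 g ai/ha. Untreated and solvent controls included. Visual rating at 15 days, three replicates.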

Brassica juncea [7] = assay: Post-emergence herbicidal activity against Brassica juncea assessed as growth inhibition at emulsified concentrate of 37.5 g/ai ha after 15 days by greenhouse test; assay type: functional; method in brief: as §1
[8] = target: T1, Protoporphyrinogen oxidase (Homo sapiens, UniProt P50336); assay: Inhibition of Homo sapiens (human) recombinant protoporphyrinogen oxidase expressed in Escherichia coli JM109 assessed as oxidation of protoporphyrinogen IX substrate by fluorescence assay
T1 sequence (P50336 whole entry): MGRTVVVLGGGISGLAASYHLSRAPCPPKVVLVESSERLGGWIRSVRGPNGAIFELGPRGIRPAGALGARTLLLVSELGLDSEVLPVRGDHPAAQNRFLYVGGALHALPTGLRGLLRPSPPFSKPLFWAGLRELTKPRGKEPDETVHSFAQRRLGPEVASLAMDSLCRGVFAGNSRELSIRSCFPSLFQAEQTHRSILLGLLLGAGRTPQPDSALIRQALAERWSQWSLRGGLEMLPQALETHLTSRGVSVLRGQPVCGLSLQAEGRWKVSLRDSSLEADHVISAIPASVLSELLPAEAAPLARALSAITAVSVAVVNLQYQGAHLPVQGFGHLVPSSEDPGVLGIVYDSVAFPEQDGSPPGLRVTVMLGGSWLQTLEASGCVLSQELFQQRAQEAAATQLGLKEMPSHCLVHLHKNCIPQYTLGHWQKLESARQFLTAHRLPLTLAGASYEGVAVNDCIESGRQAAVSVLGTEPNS

Abutilon theophrasti [9] = assay: Post-emergence herbicidal activity against Abutilon theophrasti (velvetleaf) assessed as growth inhibition at emulsified concentrate of 75 g/ai ha after 15 days by greenhouse test; assay type: functional
Abutilon theophrasti [10] = assay: Post-emergence herbicidal activity against Abutilon theophrasti (velvetleaf) assessed as growth inhibition at emulsified concentrate of 150 g/ai ha after 15 days by greenhouse test; assay type: functional
Rumex acetosa [11] = assay: Post-emergence herbicidal activity against Rumex acetosa assessed as growth inhibition at emulsified concentrate of 150 g/ai ha after 15 days by greenhouse test; assay type: functional
Polygonum humifusum [12] = assay: Post-emergence herbicidal activity against Polygonum humifusum assessed as growth inhibition at emulsified concentrate of 37.5 g/ai ha after 15 days by greenhouse test; assay type: functional
Abutilon theophrasti [13] = assay: Post-emergence herbicidal activity against Abutilon theophrasti (velvetleaf) assessed as growth inhibition at emulsified concentrate of 37.5 g/ai ha after 15 days by greenhouse test; assay type: functional
Brassica juncea [14] = assay: Post-emergence herbicidal activity against Brassica juncea assessed as growth inhibition at emulsified concentrate of 75 g/ai ha after 15 days by greenhouse test; assay type: functional; method in brief: as §1
Digitaria sanguinalis = assay: Post-emergence herbicidal activity against Digitaria sanguinalis (hairy crabgrass) assessed as growth inhibition at emulsified concentrate of 150 g/ai ha after 15 days by greenhouse test; assay type: functional; method in brief: as §3
Rumex acetosa [15] = assay: Post-emergence herbicidal activity against Rumex acetosa assessed as growth inhibition at emulsified concentrate of 75 g/ai ha after 15 days by greenhouse test; assay type: functional
Brassica juncea [16] = assay: Post-emergence herbicidal activity against Brassica juncea assessed as growth inhibition at emulsified concentrate of 150 g/ai ha after 15 days by greenhouse test; assay type: functional; method in brief: as §2
Amaranthus retroflexus [17] = assay: Post-emergence herbicidal activity against Amaranthus retroflexus assessed as growth inhibition at emulsified concentrate of 75 g/ai ha after 15 days by greenhouse test; assay type: functional; method in brief: as §1
Eclipta prostrata [18] = assay: Post-emergence herbicidal activity against Eclipta prostrata assessed as growth inhibition at emulsified concentrate of 37.5 g/ai ha after 15 days by greenhouse test; assay type: functional; method in brief: as §1
Cyperus iria [19] = assay: Post-emergence herbicidal activity against Cyperus iria assessed as growth inhibition at emulsified concentrate of 150 g/ai ha after 15 days by greenhouse test; assay type: functional
Rumex acetosa [20] = assay: Post-emergence herbicidal activity against Rumex acetosa assessed as growth inhibition at emulsified concentrate of 37.5 g/ai ha after 15 days by greenhouse test; assay type: functional
Eclipta prostrata [21] = assay: Post-emergence herbicidal activity against Eclipta prostrata assessed as growth inhibition at emulsified concentrate of 150 g/ai ha after 15 days by greenhouse test; assay type: functional; method in brief: as §2
Cyperus iria [22] = assay: Post-emergence herbicidal activity against Cyperus iria assessed as growth inhibition at emulsified concentrate of 75 g/ai ha after 15 days by greenhouse test; assay type: functional
Poa annua = assay: Post-emergence herbicidal activity against Poa annua assessed as growth inhibition at emulsified concentrate of 150 g/ai ha after 15 days by greenhouse test; assay type: functional; method in brief: as §3

SMILES	inhibition (INH) (Amaranthus retroflexus [1]) [%]	inhibition (INH) (Eclipta prostrata [2]) [%]	inhibition (INH) (Polygonum humifusum [3]) [%]	inhibition (INH) (Polygonum humifusum [4]) [%]	inhibition (INH) (Amaranthus retroflexus [5]) [%]	inhibition (INH) (Cyperus iria [6]) [%]	inhibition (INH) (Echinochloa crus-galli) [%]	inhibition (INH) (Brassica juncea [7]) [%]	Ki [8] [µM]	inhibition (INH) (Abutilon theophrasti [9]) [%]	inhibition (INH) (Abutilon theophrasti [10]) [%]	inhibition (INH) (Rumex acetosa [11]) [%]	inhibition (INH) (Polygonum humifusum [12]) [%]	inhibition (INH) (Abutilon theophrasti [13]) [%]	inhibition (INH) (Brassica juncea [14]) [%]	inhibition (INH) (Digitaria sanguinalis) [%]	inhibition (INH) (Rumex acetosa [15]) [%]	inhibition (INH) (Brassica juncea [16]) [%]	inhibition (INH) (Amaranthus retroflexus [17]) [%]	inhibition (INH) (Eclipta prostrata [18]) [%]	other results
CCOC(=O)CCSc1nc2cc(-n3nc(C(C)(C)C)oc3=O)c(Cl)cc2s1	50	60	70	70	80	40	0	60	0.25	0	0	70	70	0	60	0	70	70	60	50	inhibition (INH) (Cyperus iria [19]): 60%; inhibition (INH) (Rumex acetosa [20]): 60%; inhibition (INH) (Eclipta prostrata [21]): 60%; inhibition (INH) (Cyperus iria [22]): 50%; inhibition (INH) (Poa annua): 0%
COC(=O)CSc1nc2cc(-n3nc(C(C)(C)C)oc3=O)c(Br)cc2s1	50	0	70	70	80	40	0	0	7.46	0	0	60	60	0	0	0	50	0	60	0	inhibition (INH) (Cyperus iria [19]): 50%; inhibition (INH) (Rumex acetosa [20]): 40%; inhibition (INH) (Eclipta prostrata [21]): 0%; inhibition (INH) (Cyperus iria [22]): 40%; inhibition (INH) (Poa annua): 0%
